From PubChem
SDO1 yeast rescue – growth rescue of sdo1-depleted yeast, primary screen, S. cerevisiae, bone marrow failure model; S. cerevisiae sdo1-depleted JHY4D growth rescue, OD600 30 h; active compounds read high; pdr5 snq2 efflux-pump mutant strain; z-score at 10 µM; actives 0.21% (n = 140,000);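 active = z-score above 3 at both the 24 hr and the 30 hr optical density reads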;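 also: z-score against mean and SD of all compound wells on the same plate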
Insulin prom up – insulin promoter activators in MIN6 cells, imaging, high-content screening, mouse beta cells. z-score at 5 µM. AID 1625, 2009. MIN6 insulin promoter-GFP reporter; active compounds read high. actives 0.3% (n = 190,000);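 active = z-score above 3 at 5 µM with at least 500 cells counted in the well; inconclusive = wells under 500 cells, flagged as cytotoxic or low count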
Autophagy HCS – autophagy modulators in MEF cells, primary screen, imaging, high-content, MEF GFP-LC3. MEF GFP-LC3 puncta imaging; test concentration mostly 10 µM. calls only at 10 µM (by protocol). actives 0.98% (n = 190,000). AID 463193, 2010;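 active = percentage of spot-positive cells more than 3 SD above its plate mean, without a fluorescence outlier flag or 80% toxicity; inconclusive = no clear call, values can overlap the other calls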;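 also: spot-positive cell cutoff set from DMSO-treated cells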
ABCB1 block – ABCB1 efflux pump inhibitors, primary screen, cell-based, multiplex, flow cytometry, ABCG2 counter-screen; ATP-dependent translocase ABCB1 (Homo sapiens), P08183; CCRF-Adr cells, JC-1 efflux; inhibition, % at 6.6 µM; actives 0.067% (n = 190,000); AID 1326, 2008; in the data active = inhibition above about 40%;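 also: 0% = vehicle and 100% = reference inhibitor; higher value means more JC-1 retained so stronger ABCB1 efflux block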
ABCG2 block – ABCG2 efflux pump inhibitors, primary screen, multiplex with ABCB1, IgMXP3 cells, flow cytometry; Broad substrate specificity ATP-binding cassette transporter ABCG2 (Homo sapiens), Q9UNQ0; JC-1 efflux; inhibition, % at 6.6 µM; actives 0.1% (n = 190,000); AID 1325, 2008;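 active = inhibition above 80%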;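 also: 0% = DMSO and 100% = nicardipine control wells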
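System: two drug-resistant human cell lines, ABCG2 and ABCB1; controls: nicardipine high and DMSO low controls; times: 10 min exposure at 25 °C with rotation, no wash; detection: flow cytometry of retained JC-1 fluorescence; read-out basis: percent efflux inhibition, scaled nicardipine 100% to DMSO 0%; doses: one concentration, 6.6 µM final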
ROMK primary – ROMK potassium channel modulators, primary screen, cell-based, thallium flux, MLSMR library | ATP-sensitive inward rectifier potassium channel 1 (Homo sapiens), P48048 | Tet-inducible ROMK, thallium flux fluorescence; actives lie on both sides | B-score at 10 µM | actives 2% (n = 130,000) | AID 1918, 2009;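 active = signal ratio slope over the read window, or its plate-corrected B-score, at least 3 SD from the plate mean, either direction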;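 also: B-score of the F/F0 ratio slope over 7 to 12 s after thallium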
Target sequence (P48048 whole entry, looked up): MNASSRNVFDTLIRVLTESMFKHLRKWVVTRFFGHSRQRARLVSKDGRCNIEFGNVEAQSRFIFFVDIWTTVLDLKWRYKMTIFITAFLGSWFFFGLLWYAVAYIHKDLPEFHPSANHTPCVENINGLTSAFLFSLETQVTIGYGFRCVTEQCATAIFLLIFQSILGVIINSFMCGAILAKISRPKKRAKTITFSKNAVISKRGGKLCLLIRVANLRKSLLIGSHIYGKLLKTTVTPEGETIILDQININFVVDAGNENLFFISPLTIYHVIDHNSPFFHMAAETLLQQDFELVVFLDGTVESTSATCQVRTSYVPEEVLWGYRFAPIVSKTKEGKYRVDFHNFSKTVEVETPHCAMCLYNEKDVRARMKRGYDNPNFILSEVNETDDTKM
Numbers without * were called inactive; i = inactive; u = inconclusive; x = not tested or not shown; + = active, no number; ! = not active in a repeat. A selection: hits, their analogues and other compounds. The true share with any hit is near 2.3%.

SMILES	SDO1 yeast rescue	Insulin prom up	Autophagy HCS	ABCB1 block	ABCG2 block	ROMK primary
O=C(NC(=S)Nc1cccc(C(F)(F)F)c1)c1csnn1	x	-0.39	i	0	10	8.8*
CCOC(=O)CSc1nc(C2CC2)cc(-c2ccc(F)cc2)c1C#N	-0.26	-0.31	i	3	28	-0.62
CN(C)CC(CCCCC(CN(C)C)C(=O)c1ccccc1)C(=O)c1ccccc1 (stereo not drawn)	x	-0.69	x	x	x	x
c1ccc(CN2CCC(Nc3nc(-c4cccs4)nc4ccccc34)CC2)cc1	x	-2.5	+	9	4	-0.42
Cc1cccc2cc(/C=C3\N=C(c4ccccc4)OC3=O)c(N3CCOCC3)nc12	-1.7	-0.77	i	4	11	-5*
Cn1cc(CC(=O)NCCN2CCOCC2)c2ccccc21	x	x	i	1	2	0.0099
O=C(/C=C/c1ccc(N2CCC(c3ccccc3)=N2)cc1)c1ccccc1	x	x	u	75*	81*	-4.4*
CCN(CC)CCNC(=O)c1ccc(NC(=O)c2cn(-c3ccccc3)nc2-c2cccs2)cc1	x	0.79	+	0	-2	-0.61
c1csc(CNc2nc(-c3cccs3)nc3ccccc23)c1	x	-0.49	i	1	19	0.015
O=C(NC(=S)NNC(=O)c1ccc(Cl)cc1Cl)c1cccnc1	-0.15	-0.06	i	0	15	1.1
COc1ccc(/C=C/C(=O)c2ccc(NC(=O)c3cccs3)cc2)cc1OC	-1.9	-0.35	i	0	-2	x
COc1ccc(S(=O)(=O)N2CCCCCC2)cc1C(=O)OCc1c(C)noc1C	0.32	-0.34	i	4	9	-6.7*
Cc1cccc(N2CCN(C(=O)c3ccc4ncsc4c3)CC2)c1C	-0.39	x	i	0	2	3.3*
COc1ccc(OCC(=O)N(C)Cc2ccccc2)cc1	0.14	-0.28	+	0	1	x
O=C(OCCN1C(=O)c2cccc3c(N4CCOCC4)ccc(c23)C1=O)c1ccccc1Cl	-0.39	0.31	+	2	-9	x
COc1cc(/C=C(\C#N)C(=O)N2CCOCC2)cc(Br)c1O	-0.25	0.15	i	0	0	x
Cc1ccc(NS(=O)(=O)c2cc(C(=O)N(C)C)ccc2C)cc1C	x	0.14	i	0	0	-0.34
COc1ccc(-c2ccc3c(N)c(C(=O)c4cccc(OC)c4)sc3n2)cc1	-0.31	x	+	0	0	x
Cc1cccc2cc(CN(Cc3ccco3)S(=O)(=O)c3ccc4c(c3)OCCO4)c(=O)[nH]c12	-1.7	-0.03	+	0	0	x
COc1ccc(OCC(=O)Nc2cccc3ncccc23)cc1	1.8	-0.01	i	1	8	x
Clc1ccccc1/C=N/NC1=Nc2cccc3cccc1c23	-0.37	0.79	+	-1	-9	x
COc1ccc(C(=O)NCc2nnc(SC)n2Cc2ccccc2)cc1	x	x	i	1	5	0.21
CCOc1ccc(N2C(=O)CC(NCc3ccc(F)cc3)C2=O)cc1 (stereo not drawn)	0.69	-0.31	+	1	9	x
C[C@H](NC(=O)c1nc[nH]c1C(=O)N[C@@H](CCCCNC(=O)OC(C)(C)C)C(=O)OC(C)(C)C)c1ccccc1	x	-0.01	x	x	x	x
C/C(=N/NC(=O)COc1cc(C)ccc1C(C)C)C(=O)O	x	-0.03	i	1	7	1.1
SMILES	SDO1 yeast rescue	Insulin prom up	Autophagy HCS	ABCB1 block	ABCG2 block	ROMK primary
CCN(CC)C(=O)CCSc1nnc(-c2ccncc2)o1	1.4	0.28	i	0	-3	0.84
Cc1cc(C)c2nc(N3CCC(C(=O)NCCCN4CC(C)CC(C)C4)CC3)sc2c1 (stereo not drawn)	x	-0.31	+	1	6	-2.5*
CC(=O)Nc1ccc(OCC(=O)N2CCC(Cc3ccccc3)CC2)cc1	x	0.57	i	1	11	-0.021
CC(/C=N/NC(=O)c1ccncc1)=C\c1ccc(C(C)C)cc1	0.11	3.2*	i	0	1	x
O=C(CSc1ccccc1)Nc1ccc(S(=O)(=O)Nc2ncccn2)cc1	x	-0.29	i	0	1	0.59
S=C(N/N=C1\C2CN3CCN(C2)CC1(c1ccccc1)C3)Nc1ccccc1	-0.69	0.11	i	1	4	0.52
CC(C)S(=O)(=O)c1nsc2nc(=O)c(/C=C3\C=Nc4ccccc43)c(N)n12	x	0.08	i	-1	-4	1.7
COc1ccc(/C=N/NC(=O)COc2ccccc2-c2ccccc2)cc1	-0.86	0.91	i	-1	2	x
CCCCn1c(=S)[nH]c2c(oc3ccc(Cl)cc32)c1=O	-0.09	0.23	i	-1	-2	4.8*
COc1ccc(NC(=O)c2ccco2)cc1NC(=O)c1cccc(OC(C)C)c1	-0.68	-0.49	+	0	-1	-0.5
CCN1C(=O)C(CC(=O)Nc2ccccc2)S/C1=N\c1ccccn1 (stereo not drawn)	x	-0.2	i	0	-2	0.57
CCCCn1c(CN2CCN(c3cccc(Cl)c3)CC2)nc2c1c(=O)[nH]c(=O)n2C	-1.2	-0.35	+	1	7	-0.89
CSc1nsc2nc(=O)c(/C=C3\C=Nc4ccccc43)c(N)n12	x	0.52	i	-1	-2	2.1*
CCOc1ccc(CNC(=O)CCn2c(=O)oc3ccccc32)cc1	-0.29	3.4*	i	0	0	x
O=[N+]([O-])c1cc(Oc2cccnc2)cc([N+](=O)[O-])c1	0.05	0.42	+	0	1	0.62
CCC(C)c1ccccc1NC(=O)COC(=O)C1=COCCO1 (stereo not drawn)	x	0.14	i	1	6	-0.16
Cn1cc(S(=O)(=O)Nc2ccc3c(c2)OCCO3)cn1	x	0.04	i	1	1	0.35
CC1=C/C(=N\NC(=S)Nc2cccnc2)CC(C)(C)C1	x	-1.6	i	1	7	3*
O=[N+]([O-])c1ccc(N/N=C/c2sc(N3CCOCC3)nc2-c2ccccc2)c(S(=O)(=O)Nc2ccccc2Cl)c1	x	x	+	8	2	-5*
COc1ccc(N2CCN(CCCNC(=O)CN3CCN(Cc4ccccc4C)C3=O)CC2)cc1	0.57	0.03	+	0	-1	-0.69
COc1ccc(N2CCN(C3CC(=O)N(Cc4ccccc4)C3=O)CC2)cc1 (stereo not drawn)	x	-0.6	i	1	8	0.02
